Drawing on BindingDB's records for doi:10.1128/AAC.00971-08 (Cnrs-Cpbs/Umr 5236, 2009), this text covers Kd for two molecules.

Usually pKd stands for the negative decadic logarithm of the Kd, by convention in mol/L.

pKd: −log10 of the molar value.

The target in this assay is Albumin (Homo sapiens, UniProt P02768). Put plainly: Binding affinity to first site on human serum albumin by SPR. In outline:
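SPR on a BIACORE 3000 at 25°C. HSA was amine-coupled to a CM5 chip at 40 µg/ml in 10 mM acetate, pH 5.2. Drug was injected from 400 µM to 0.1 µM in twofold dilutions in PBS with 5% DMSO at 50 µl/min, with 30 s association and 30 s dissociation. Responses were reference-subtracted, read 10 s into the injection and DMSO-corrected. Dose-response curves gave KD or fraction of sites occupied.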
A general note: In SPR one partner is held on a chip, and binding of the other changes the refractive index at the surface.

Sequence of Albumin (P02768 whole entry): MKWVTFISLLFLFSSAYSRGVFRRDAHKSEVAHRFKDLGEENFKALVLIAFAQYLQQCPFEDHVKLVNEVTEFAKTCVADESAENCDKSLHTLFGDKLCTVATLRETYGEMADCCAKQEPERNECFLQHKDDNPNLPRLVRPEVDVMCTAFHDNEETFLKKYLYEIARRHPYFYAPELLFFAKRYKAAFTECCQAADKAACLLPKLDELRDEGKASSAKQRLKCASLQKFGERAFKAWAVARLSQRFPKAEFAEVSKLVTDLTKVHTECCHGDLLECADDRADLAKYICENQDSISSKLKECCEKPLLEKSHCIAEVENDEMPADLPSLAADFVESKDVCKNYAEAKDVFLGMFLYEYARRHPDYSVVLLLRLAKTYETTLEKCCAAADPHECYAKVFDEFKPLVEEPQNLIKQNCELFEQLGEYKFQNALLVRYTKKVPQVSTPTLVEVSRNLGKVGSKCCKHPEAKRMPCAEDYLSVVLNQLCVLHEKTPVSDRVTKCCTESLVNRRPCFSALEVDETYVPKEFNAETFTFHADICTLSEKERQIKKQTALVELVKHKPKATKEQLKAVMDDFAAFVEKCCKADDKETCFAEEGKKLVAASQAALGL

For `CN(C)c1ccc(O)c2c1C[C@H]1C[C@H]3[C@H](N(C)C)C(=O)C(C(N)=O)C(=O)[C@@]3(O)C(=O)C1C2=O` (some centres not stated) [Klinomycin], the negative-log Kd (pKd) was 4.92.

`COc1ccc(OC)c(/C=C2\SC(=S)N(C(C(=O)O)c3ccccc3)C2=O)c1` (configuration not stated) [2-[(5Z)-5-[(2,5-dimethoxyphenyl)methylidene]-4-oxo-2-sulfanylidene-3-thiazolidinyl]-2-phenylacetic acid] had a pKd of 4.92.
